Compounds with a hit are over-represented: about 3.3% of the library has one in this group of screens.
PMI act = phosphomannose isomerase (human) activation; purified human PMI, coupled resazurin fluorescence, 20 min; hits give high values; 1 = vehicle control, 0 substrate-free wells; activation factor at 20 µM; 190,000 compounds, 0.005% hits;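 active = activation factor of 2 or more at 20 µM, relative to plate controls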
Target sequence (P34949 whole entry, looked up): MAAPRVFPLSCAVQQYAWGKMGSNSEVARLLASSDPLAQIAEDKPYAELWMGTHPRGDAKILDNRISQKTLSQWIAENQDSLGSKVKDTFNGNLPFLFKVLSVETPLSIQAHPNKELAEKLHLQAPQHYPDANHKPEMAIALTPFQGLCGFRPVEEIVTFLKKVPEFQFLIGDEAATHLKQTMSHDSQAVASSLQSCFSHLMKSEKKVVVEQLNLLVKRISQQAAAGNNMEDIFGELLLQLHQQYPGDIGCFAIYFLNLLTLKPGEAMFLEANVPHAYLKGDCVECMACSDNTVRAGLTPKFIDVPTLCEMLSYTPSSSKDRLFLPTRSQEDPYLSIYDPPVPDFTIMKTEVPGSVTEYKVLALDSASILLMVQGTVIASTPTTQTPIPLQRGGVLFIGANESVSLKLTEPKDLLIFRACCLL
Cl transport mod = KCC2 (human) Cl- transport modulation. Q9H2X9. KCC2 cells, thallium flux FluoZin-2 fluorescence. B-score of Tl+ flux slope (higher = more flux/activation; lower = inhibition) at 10 µM. 190,000 compounds, 2.2% hits. AID 1456;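 active = thallium flux slope and its plate-corrected score both differing from the plate sample mean at a set confidence after two filtering rounds, in either direction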;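 also: slope of fluorescence scaled to starting intensity during 10 to 20 s after thallium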
ABCB1 block = human ABCB1 inhibition, ABCG2 as counter-screen. CCRF-Adr cells, JC-1 efflux, flow cytometry. inhibition, % at 6.6 µM. P08183. 190,000 compounds, 0.067% hits; in the data active = inhibition above about 40%;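 also: higher value means more JC-1 retained so stronger ABCB1 efflux block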
ABCG2 inh = blocks JC-1 efflux by human ABCG2 transporter | IgMXP3 cells, flow cytometry | inhibition, % at 6.6 µM | 190,000 compounds, 0.1% hits | AID 1325 | Q9UNQ0;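 active = inhibition above 80%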
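System: two drug-resistant human cell lines, ABCG2 and ABCB1; controls: nicardipine high and DMSO low controls; times: 10 min exposure at 25 °C with rotation, no wash; detection: flow cytometry of retained JC-1 fluorescence; read-out basis: percent efflux inhibition, scaled nicardipine 100% to DMSO 0%; doses: one concentration, 6.6 µM final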
ROMK mod = modulates human ROMK potassium channel activity | P48048 | Tet-inducible ROMK, thallium flux fluorescence; actives lie on both sides | B-score at 10 µM | 130,000 compounds, 2% hits | AID 1918;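 active = signal ratio slope over the read window, or its plate-corrected B-score, at least 3 SD from the plate mean, either direction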;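 also: B-score of the F/F0 ratio slope over 7 to 12 s after thallium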
PMI act hi M6P = PMI (human) activation, high substrate. P34949. 190,000 compounds, 0.34% hits. activation factor at 20 µM. coupled PMI enzyme assay, resazurin fluorescence, 20 min; hits give high values; 1 = untreated enzyme, 0 = substrate-free blank. AID 1216;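 active = activation factor of 2 or more at 20 µM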
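Test system: human phosphomannose isomerase with PGI, G6PDH, diaphorase coupling enzymes / Doses: 20 µM compound, 1% DMSO / Times: enzyme reaction with compound 20 min at room temperature / Measured by: Diaphorase-driven resazurin-to-resorufin fluorescence, excitation 544, emission 590 nm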
KCC2 secondary = KCC2 (human) modulation, secondary assay; shares compounds with Cl transport mod; HEK293-KCC2, thallium flux, FluoZin2 fluorescence; hits give high values; normalised thallium flux (F/F0 slope) at 10 µM; 3,700 compounds, 15% hits; AID 1713;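 active = thallium flux slope above the same plate's solvent-only control mean plus 3 SD; inconclusive = the two replicate wells disagree; inactive = no significant difference from solvent-only control wells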
KCC2 bumet counter = thallium flux persisting under bumetanide in KCC2 cells, counter-screen secondary assay. shares compounds with Cl transport mod. HEK293-KCC2 + bumetanide/ouabain, thallium flux FluoZin2; hits give high values. normalized thallium flux at 10 µM. 3,700 compounds, 49% hits;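 active = thallium entry rate above the same plate's blocked-transporter control wells by more than 3 SD; inconclusive = the two repeat wells disagree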;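 also: raw slope of fluorescence over initial fluorescence between 10 and 20 s after thallium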
KCC2 secondary2 = KCC2 (human) modulation, second secondary assay; normalized thallium flux at 10 µM; HEK293-KCC2, thallium flux FluoZin2 fluorescence; actives lie on both sides; F/F0 rise rate, 10–20 s post-thallium; AID 1715; 3,700 compounds, 23% hits; shares compounds with Cl transport mod;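 active = thallium flux slope more than 3 SD above or below the plate's solvent-only control mean, mostly below; inconclusive = the two repeat wells disagreed; inactive = no significant shift from solvent-only controls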
HEK counter1 = acts in parental HEK cells, KCC2 counter-screen | shares compounds with Cl transport mod | AID 1716 | HEK293 parental cells, thallium flux FluoZin2, ouabain; baseline-ratio fluorescence slope, 10–20 s after thallium | thallium flux rate (normalised fluorescence) at 10 µM | 3,700 compounds, 46% hits;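 active = thallium flux rate significantly above the same plate's solvent-only control wells, beyond their mean plus 3 SD; inconclusive = the two replicate wells gave conflicting results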
KCC2 retest ouab = modulates human KCC2 on retest with ouabain; shares compounds with Cl transport mod; HEK293-KCC2, thallium flux FluoZin2 fluorescence; bidirectional: low = inhibitor, high = activator; raw Tl+ flux slope (below DMSO = inhibition, above = activation) at 10 µM; 3,700 compounds, 48% hits; AID 1717;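 active = thallium flux slope beyond 3 SD from same-plate DMSO control mean in most replicates, usually higher, sometimes lower; inconclusive = repeat tests gave conflicting results; inactive = no significant difference from controls in most replicates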;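 also: slope of initial-normalized fluorescence between seconds 10 and 20 after thallium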
HEK counter2 = parental HEK flux effect, counter-screen 2 | shares compounds with Cl transport mod | 3,700 compounds, 33% hits | HEK293 parental, thallium flux FluoZin-2 fluorescence slope | thallium flux slope at 10 µM;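 active = thallium flux slope above the same plate's solvent-control mean plus 3 SD in both duplicate wells; inconclusive = duplicate wells that disagreed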;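 also: run without ouabain in cells lacking the KCC2 cotransporter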
Each line names hits and unclear results; the compound was inactive in the other large screens (follow-up assays come after a bar, where shown).

Brc1ccc(-c2nnc(Cc3ccccc3)o2)cc1	none (no result: PMI act, ABCB1 block, ABCG2 inh, ROMK mod, PMI act hi M6P)
Cc1cc2cc3c(=O)[nH]c(=O)[nH]c3nc2cc1C	none (no result: PMI act, ABCB1 block, ABCG2 inh, ROMK mod, PMI act hi M6P)
COc1ccccc1NC(=O)CC(NC1CCCCC1)C(=O)O (centres undefined)	none
Cc1ccc2nc(N/C(=N/S(=O)(=O)c3ccc(F)cc3F)c3ccccc3)sc2c1	Cl transport mod 21 | KCC2 secondary inactive | KCC2 bumet counter 0.0094 | KCC2 secondary2 inactive | HEK counter1 0.0096 | KCC2 retest ouab inactive | HEK counter2 inconclusive
CC(C)COc1nc2ccccc2nc1C(C#N)C(=O)NC1CCCCC1 (centres undefined)	none (no result: Cl transport mod) | KCC2 secondary inactive | KCC2 bumet counter inactive | KCC2 secondary2 inactive | HEK counter1 inactive | KCC2 retest ouab inactive | HEK counter2 inactive
Cc1cccc(-n2cc(-c3ccc([N+](=O)[O-])cc3)[nH]c2=S)c1	Cl transport mod 5.1 (no result: ROMK mod) | KCC2 secondary inconclusive | KCC2 bumet counter 0.017 | KCC2 secondary2 inactive | HEK counter1 0.019 | KCC2 retest ouab 0.028 | HEK counter2 0.015
Cc1ccc(C(=O)CSc2nnc(-c3ccccc3N)n2C)cc1	none (no result: ROMK mod)
Cc1ccc(NC(=S)NC(=O)c2c(-c3ccccc3Cl)noc2C)cc1	Cl transport mod 5.43 (no result: ROMK mod) | KCC2 secondary inactive | KCC2 bumet counter 0.0346 | KCC2 secondary2 inactive | HEK counter1 0.0155 | KCC2 retest ouab 0.0367 | HEK counter2 inconclusive
CC(C(=O)N=c1sc2ccccc2n1C)N1C(=O)C2CC=CCC2C1=O (centres undefined)	none (no result: Cl transport mod, ROMK mod) | KCC2 secondary inactive | KCC2 bumet counter inconclusive | KCC2 secondary2 inconclusive | HEK counter1 inactive | KCC2 retest ouab inconclusive | HEK counter2 inactive
COc1ccc2nc(NNC(=O)C3COc4ccccc4O3)sc2c1 (centres undefined)	Cl transport mod 5.07 | KCC2 secondary inactive | KCC2 bumet counter 0.0198 | KCC2 secondary2 inactive | HEK counter1 0.0109 | KCC2 retest ouab inconclusive | HEK counter2 inactive
CCOC(=O)N1CCN(C(=O)COc2ccc(S(=O)(=O)NCC(C)C)cc2C)CC1	none (no result: Cl transport mod) | KCC2 secondary inactive | KCC2 bumet counter inactive | KCC2 secondary2 inactive | HEK counter1 inactive | KCC2 retest ouab inactive | HEK counter2 inactive
Cc1ccc(S(=O)(=O)CC(=O)Nc2nc(-c3ccccc3)cs2)cc1	none (no result: Cl transport mod)
CCOc1ccc(NC(=S)NC(=O)c2c(Cl)cnn2CC)c([N+](=O)[O-])c1	Cl transport mod 19 | KCC2 secondary 0.018 | KCC2 bumet counter 0.056 | KCC2 secondary2 inactive | HEK counter1 0.029 | KCC2 retest ouab 0.044 | HEK counter2 0.014
CC(C)(C)C(=O)/C=c1\[nH]c(=O)/c(=C\c2ccc(C#N)cc2)s1	Cl transport mod 30 (no result: ROMK mod) | KCC2 secondary 0.019 | KCC2 bumet counter 0.05 | KCC2 secondary2 inactive | HEK counter1 inconclusive | KCC2 retest ouab 0.048 | HEK counter2 inconclusive
Cc1ccc(NC(=O)CCC(=O)NNC(=O)NC2CCCCC2)c(C)c1	none
Cc1onc(-c2ccccc2)c1C(=O)NC(=S)Nc1sc2c(c1C#N)CCC(C)C2 (centres undefined)	Cl transport mod 21.4 (no result: ROMK mod) | KCC2 secondary inconclusive | KCC2 bumet counter 0.0578 | KCC2 secondary2 inconclusive | HEK counter1 0.0238 | KCC2 retest ouab 0.0366 | HEK counter2 0.0251
COc1ccc(S(=O)(=O)N(CCc2ccccc2)CC(=O)N/N=C/c2ccc3c(c2)OCO3)cc1	none
